Results published in PMC7610841 (Nature, 2020).

What follows are molecules tested on extracellular Wingless (assay: In vivo trapping of endogenous extracellular Wingless in wing discs). Conditions: overexpressed with ptc-gal4 in wing discs; extracellular Wingless staining.
Design: species or system Drosophila
In short: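 HA-tagged wild-type or point-mutant Dlp/Dally transgenes (attP2 landing site) driven by ptc-gal4, crossed at 25°C. Wing discs immunostained for extracellular Wingless using an extracellular staining protocol, DAPI-mounted and imaged on a confocal microscope. Three independent repeats.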

Molecule	trapping of endogenous Wingless
Dlp[F172T, F195Y]: Dlp mutant replacing hydrophobic residues with polar ones (protein, left off: HA, end not stated, kept) MLHQQQQQQHLHCRRKATATTTARLVIFSSPLLLLLLTTHLPPTLQADNGPAPQVAALAAPNPAGGVAGSSIIDQFSPNCSAVTHIFQARGIDAIEIPQKPSNERVLRYCESPSVGTCCTYNMETRMAMQSRQQLEGHTKDQISRMSGILGSKATKFKDIFTALLKESRTQTNSMFIRTYGVIYERNSYVFSDLYKELETYFANGRVDLLEVMDKFFNTLYQKMFTVLNTQYTFDENYMRCVSEHMKELKPFGDVPDKLSVQIKRSFVATRTYGQALTTASEVAKKVLNVRLNADCTGALTKMQHCGACKGYTEKPCTNYCVNVIKGCLHYQHEFDSEWENFAMAMDKVAERLLGSFNIVMVVEPLNIKISEAIMNFQDSGQDITNRVFQGCGRPKLKKMKRSISPKLQGVQILNARSPVEADTLDIDETLDEAIVLRERRAAEPGSQETSAQQSQEQGVGKSGNGGGGGGGNNRRQQQRRKQQQQRRKQQNNRDDNDDDDNESGGGREPILDRIVRDIRQRVKDYKKFWSNLPHSVCSNEDIASSSDVDGMCWNGHTIDRYMHSITTEHGSNPEFTGNPASTKQTAQMASQLSHLKNAIVHLRNAYNGQDVEWSEQEELPYAGSGAGSGSGSEDDEDDDEGSGLGPFEPSHKPDVERPSVDADNDDDEDAGGRGHMPTHTSRPTSGVDDKNPLIHTTHFDQDHNDLDEDHRQLDEDEDTDAGHDGANDNRSSDAPEKMTLRRALVVYLLPLYMAWFGGVCADLL	reduced trapping, though not completely
Dlp[R169E, T170N, Q171M, F172T]: Dlp mutant introducing the putative glycosylation site of Dally (protein, left off: HA, end not stated, kept) MLHQQQQQQHLHCRRKATATTTARLVIFSSPLLLLLLTTHLPPTLQADNGPAPQVAALAAPNPAGGVAGSSIIDQFSPNCSAVTHIFQARGIDAIEIPQKPSNERVLRYCESPSVGTCCTYNMETRMAMQSRQQLEGHTKDQISRMSGILGSKATKFKDIFTALLKESENMTNSMFIRTYGVIYERNSYVFSDLFKELETYFANGRVDLLEVMDKFFNTLYQKMFTVLNTQYTFDENYMRCVSEHMKELKPFGDVPDKLSVQIKRSFVATRTYGQALTTASEVAKKVLNVRLNADCTGALTKMQHCGACKGYTEKPCTNYCVNVIKGCLHYQHEFDSEWENFAMAMDKVAERLLGSFNIVMVVEPLNIKISEAIMNFQDSGQDITNRVFQGCGRPKLKKMKRSISPKLQGVQILNARSPVEADTLDIDETLDEAIVLRERRAAEPGSQETSAQQSQEQGVGKSGNGGGGGGGNNRRQQQRRKQQQQRRKQQNNRDDNDDDDNESGGGREPILDRIVRDIRQRVKDYKKFWSNLPHSVCSNEDIASSSDVDGMCWNGHTIDRYMHSITTEHGSNPEFTGNPASTKQTAQMASQLSHLKNAIVHLRNAYNGQDVEWSEQEELPYAGSGAGSGSGSEDDEDDDEGSGLGPFEPSHKPDVERPSVDADNDDDEDAGGRGHMPTHTSRPTSGVDDKNPLIHTTHFDQDHNDLDEDHRQLDEDEDTDAGHDGANDNRSSDAPEKMTLRRALVVYLLPLYMAWFGGVCADLL	reduced trapping, though not completely
Dlp[N367C, M175C]^ΔGPI: Dlp mutant with engineered disulphide bridge locking closed, apo conformation (protein, left off: V5, C-terminal, kept) PQVAALAAPNPAGGVAGSSIIDQFSPNCSAVTHIFQARGIDAIEIPQKPSNERVLRYCESPSVGTCCTYNMETRMAMQSRQQLEGHTKDQISRMSGILGSKATKFKDIFTALLKESRTQFNSCFIRTYGVIYERNSYVFSDLFKELETYFANGRVDLLEVMDKFFNTLYQKMFTVLNTQYTFDENYMRCVSEHMKELKPFGDVPDKLSVQIKRSFVATRTYGQALTTASEVAKKVLNVRLNADCTGALTKMQHCGACKGYTEKPCTNYCVNVIKGCLHYQHEFDSEWENFAMAMDKVAERLLGSFNIVMVVEPLCIKISEAIMNFQDSGQDITNRVFQGCGRPKLKKMKRSISPKLQGVQILNARSPVEADTLDIDETLDEAIVLRERRAAEPGSQETSAQQSQEQGVGKSGNGGGGGGGNNRRQQQRRKQQQQRRKQQNNRDDNDDDDNESGGGREPILDRIVRDIRQRVKDYKKFWSNLPHSVCSNEDIASSSDVDGMCWNGHTIDRYMHSITTEHGSNPEFTGNPASTKQTAQMASQLSHLKNAIVHLRNAYNGQDVEWSEQEELPYAGSGAGSGSGSEDDEDDDEGSGLGPFEPSHKPDVERPSVDADNDDDEDAGGRGHMPTHTSRPTSGVDDKNPLIHTTHFDQDHNDLDEDHRQLDEDEDTDAG	no in vivo trapping activity
Dlp[S168M]^ΔGPI: Dlp mutant with bulky residue at cavity entrance; HA form used in discs (protein, left off: V5, C-terminal, kept) PQVAALAAPNPAGGVAGSSIIDQFSPNCSAVTHIFQARGIDAIEIPQKPSNERVLRYCESPSVGTCCTYNMETRMAMQSRQQLEGHTKDQISRMSGILGSKATKFKDIFTALLKEMRTQFNSMFIRTYGVIYERNSYVFSDLFKELETYFANGRVDLLEVMDKFFNTLYQKMFTVLNTQYTFDENYMRCVSEHMKELKPFGDVPDKLSVQIKRSFVATRTYGQALTTASEVAKKVLNVRLNADCTGALTKMQHCGACKGYTEKPCTNYCVNVIKGCLHYQHEFDSEWENFAMAMDKVAERLLGSFNIVMVVEPLNIKISEAIMNFQDSGQDITNRVFQGCGRPKLKKMKRSISPKLQGVQILNARSPVEADTLDIDETLDEAIVLRERRAAEPGSQETSAQQSQEQGVGKSGNGGGGGGGNNRRQQQRRKQQQQRRKQQNNRDDNDDDDNESGGGREPILDRIVRDIRQRVKDYKKFWSNLPHSVCSNEDIASSSDVDGMCWNGHTIDRYMHSITTEHGSNPEFTGNPASTKQTAQMASQLSHLKNAIVHLRNAYNGQDVEWSEQEELPYAGSGAGSGSGSEDDEDDDEGSGLGPFEPSHKPDVERPSVDADNDDDEDAGGRGHMPTHTSRPTSGVDDKNPLIHTTHFDQDHNDLDEDHRQLDEDEDTDAG	retained some activity
Dally[E149R, N150T, M151Q, T152F]: Dally mutant removing predicted glycosylation site and restoring hydrophobic F (protein, left off: HA, end not stated, kept) KHLDLDGIHHHQHHLHSATTHHRRRLQRDSRAKDAVGGSTHQCDAVKSYFESIDIKSSGTYSEKGAICGGNCCNNATELELRDKAAGMFEQLLHHHTSSLRGVLETNAKQFQSHVLELAQISRTQFHSLFSKVYTRMVPSSRMMIHQLYTEIMNHLIYTSNYTNSNGQLGRRGIGSVQSNLEEAVRHFFVQLFPVAYHQMVHLSKNNLGDLHEDYVNCLQHNFDEMHPFGDIPQQVQSNLGKSVHMSNVFMNALLQAAEVLSEADALYGEQLTDTCKLHLLKMHYCPNCNGHHSSSRSETKLCYGYCKNVMRGCSAEYAGLLDSPWSGVVDSLNNLVTTHILSDTGIINVIKHLQTYFSEAIMAAMHNGPELEKKVKKTCGTPSLTPYSSGEPDARPPPHKNNVKWATDPDPGMVLFLSTIDKSKEFYTTIVDNFCDEQQHSRDDHSCWSGDRFGDYTQLLINPGTDSQRYNPEVPFNAKAQTGKLNELVDKLFKIRKSIGAAAPSNSIQATHDIQNDMGEGSGGGEGQIGDDEEEYGGAHGSGDGSGDGPHTPIEESEGTTTNEVESRDSGKTSG	did not confer lipid-binding activity
